Experimental data: ChEMBL document CHEMBL1152237, “Sequence specific and high affinity recognition of 5'-ACGCGT-3' by rationally designed pyrrole-imidazole H-pin polyamides: thermodynamic and structural studies” (Bioorg Med Chem, 2008)
The source made the active and inactive calls. The rule behind the calls is not given here.

Experiments:
[1] = Binding affinity to 5'AAATTT3' sequence of non-cognate DNA assessed as heat change by isothermal titration colorimetry
Procedure, shortened: (§1)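 ITC at 25, 30 and 35 °C. DNA (2 µM in PO 5) was titrated with ligand (0.5 mM in PO 5) in 3 µL injections every 300 s, 50 injections in total. One-site model fit, with a linear fit subtracted to remove non-specific heat. ΔG was taken from SPR Keq as −RT ln Keq.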

Nucleic Acid [2] = test: Binding affinity to 5'ACCGGT3' sequence of non-cognate DNA assessed as change in melting temperature by thermal denaturation method; format: nucleic-acid assay
Procedure, shortened: (§2)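 Thermal melting in PO 0 buffer (10 mM sodium phosphate, 1 mM EDTA, pH 6.2). Oligonucleotides were reannealed first (70 °C for 1 min, then cooled to RT). Ramp from 25 to 95 °C at 0.5 °C/min, with Abs260 recorded every 0.5 °C. Tm was taken as the maximum of the first derivative, and ΔTm was the shift on ligand binding.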

[3] = Binding affinity to 5'ACCGGT3' sequence of non-cognate DNA assessed as heat change by isothermal titration colorimetry; procedure, shortened: as §1
[4] = Binding affinity to 5'ACGCGT3' sequence of cognate DNA by surface plasmon resonance method
Procedure, shortened: (§3)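 SPR at 25 °C in degassed MES buffer (200 mM Na+, 10 mM MES, 1 mM EDTA, surfactant P20, pH 6.25). DNA hairpins were immobilized to about 400 RU, with one flow cell left blank. Ligand (0.1–400 nM) was injected at 20 µL/min for 12.5 min, then dissociated for 20 min. The surface was regenerated with 500 mM NaCl/25 mM NaOH. Global 1:1 kinetic fit; Keq = ka/kd.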

[5] = Binding affinity to 5'ACCGGT3' sequence of non-cognate DNA by surface plasmon resonance method; procedure, shortened: as §3
Nucleic Acid [6] = test: Binding affinity to 5'ACGCGT3' sequence of cognate DNA assessed as change in melting temperature by thermal denaturation method; format: nucleic-acid assay; procedure, shortened: as §2
[7] = Binding affinity to 5'AAATTT3' sequence of non-cognate DNA by surface plasmon resonance method; procedure, shortened: as §3
[8] = Binding affinity to 5'ACGCGT3' sequence of cognate DNA assessed as exothermic enthalpy at 25 to 50 degC by isothermal titration colorimetry
Nucleic Acid [9] = test: Binding affinity to 5'AAATTT3' sequence of non-cognate DNA assessed as change in melting temperature by thermal denaturation method; format: nucleic-acid assay; procedure, shortened: as §2
[10] = Binding affinity to 5'ACGTGT3' sequence of cognate DNA at 5 uM by DnaseI footprinting assay
Procedure, shortened: (§4)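 DNA was incubated 30 min with ligand in TN buffer (10 mM Tris, 10 mM NaCl, pH 7). Digestion ran 3 min with DNase I in buffer containing NaCl, MgCl2 and MnCl2, then stopped on dry ice. Products were resolved on a 10% polyacrylamide/7.5 M urea gel and read by autoradiography.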

[11] = Binding affinity to 5'ACGCGT3' sequence of cognate DNA at 0.5 uM by DnaseI footprinting assay; procedure, shortened: as §4

| Activity [1] | ΔTm (Nucleic Acid [2]) [°C] | Activity [3] | K [4] | K [5] | ΔTm (Nucleic Acid [6]) [°C] | K [7] | Activity [8] | ΔTm (Nucleic Acid [9]) [°C] | Activity [10] | Activity [11] | SMILES |
| --- | --- | --- | --- | --- | --- | --- | --- | --- | --- | --- | --- |
| inactive | 14.1 | inactive | 2 ×10¹⁰ /M | 1.1 ×10⁸ /M | > 30 | 5 ×10⁵ /M | Active | 9.3 |  |  | CN(C)CCNC(=O)c1nc(NC(=O)c2cc(NC(=O)c3nc(NC=O)cn3C)cn2CCOCCOCCn2cc(NC(=O)c3nc(NC=O)cn3C)cc2C(=O)Nc2cn(C)c(C(=O)NCCN(C)C)n2)cn1C |
| inactive | 1.1 | inactive | 1.9 ×10⁸ /M | 2.2 ×10⁵ /M | 7.8 | 5.3 ×10⁴ /M |  | 0.9 |  |  | CN(C)CCNC(=O)c1nc(NC(=O)c2cc(NC(=O)c3nc(NC=O)cn3C)cn2C)cn1C |
|  | 0.1 |  | 7.1 ×10⁶ /M |  | 3 |  |  | 0.1 | Active | Active | CN(C)CCNC(=O)c1nc(NC(=O)c2cc(NC(=O)c3nc(NC(=O)c4cccn4C)cn3C)cn2C)cn1C |
